ChEMBL document CHEMBL1134955, “Identification and structure-activity studies of novel ultrashort-acting benzodiazepine receptor agonists” (Bioorg Med Chem Lett, 2002)

Columns and labels:
[1] = target: GABA-A receptor; anion channel (Rattus norvegicus) (UniProt O09028+P15431+P18506+P18508+P19969+P20236+P23574+P23576+P28471+P28473+P30191+P62813+P63079+P63138+Q91ZM7+Q9ES14); assay: Ratio between Ki value (acid) / Ki value (ester) was determined; format: protein-complex assay
Method in brief: (§1)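 Ki of the acid divided by Ki of the matching ester. Both Ki values come from [3H]-flunitrazepam displacement at rat BZD receptor membranes (2 nM radioligand, 90 min, 4 °C, Tris–HCl pH 7.4 with NaCl), with triplicate 12-point curves.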

[2] = target: GABA-A receptor; anion channel; assay: Binding affinity to rat benzodiazepine receptor; format: protein-complex assay
Method in brief: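 Rat BZD receptor membranes incubated with 2 nM [3H]-flunitrazepam and test ligand for 90 min at 4 °C in 50 mM Tris–HCl pH 7.4 with 150 mM NaCl. Twelve-point curves made by 3-fold serial dilution from DMSO stocks, final DMSO ≤0.4%. Nonspecific binding taken with 2'-chlorodiazepam. Filtration through GF/B, ice-cold Tris washes, scintillation counting. Triplicates, at least three runs; Ki reported in nM.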

Rattus norvegicus [3] = assay: Loss of righting reflex recovery time (total) in rat was determined when treated with a dose of 30 mg/Kg; format: functional, organism-based
Method in brief: (§2)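 Rats given an iv bolus in 50% PEG/25% EtOH/25% saline. Scored for time to LRR onset, initial recovery (rights itself three consecutive times) and total recovery (walks without ataxia and pulls up three times when hung from a horizontal wire), in min.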

Rattus norvegicus [4] = assay: Loss of righting reflex recovery time (initial) in rat was determined when treated with a dose of 30 mg/Kg; format: functional, organism-based; method in brief: as §2
[5] = Ratio between Ki (acid) / Ki (ester) was determined; method in brief: as §1

Row | SMILES | Ratio [1] | Ki [2] | Recovery time (Rattus norvegicus [3]) | Recovery time (Rattus norvegicus [4]) | Ratio [5]
1 | CCOC(=O)C[C@@H]1N=C(c2ccccc2F)c2cc(Cl)ccc2NC1=O | 297 | 45 nM | – | – | –
2 | COC(=O)CC[C@@H]1N=C(c2ccccc2F)c2cc(Cl)ccc2NC1=O | 984 | 7 nM | 24 min | 9 min | –
3 | COC(=O)CCN[C@H]1N=C(c2ccccc2Cl)c2cc(Cl)ccc2NC1=O | 130 | 3 nM | – | – | –
4 | O=C(CC[C@@H]1N=C(c2ccccc2F)c2cc(Cl)ccc2NC1=O)OCc1ccccc1 | 143 | 29 nM | 19 min | 8 min | –
5 | CN1C(=O)CN=C(c2ccccc2)c2cc(Cl)ccc21 | – | – | 82 min | 5 min | –
6 | O=C(CC[C@@H]1N=C(c2ccccc2)c2cc(Cl)ccc2NC1=O)OCc1ccccc1 | – | 200 nM | 22 min | 15 min | –
7 | COC(=O)CCN[C@@H]1N=C(c2ccccc2Cl)c2cc(Cl)ccc2NC1=O | 1 | 189 nM | – | – | –
8 | COC(=O)CN[C@H]1N=C(c2ccccc2Cl)c2cc(Cl)ccc2NC1=O | 172 | 23 nM | – | – | –
9 | COC(=O)CC[C@@H]1N=C(c2ccccc2F)c2ccccc2NC1=O | – | 92 nM | – | – | –
10 | O=C(CC[C@@H]1N=C(c2ccccc2)c2cc([N+](=O)[O-])ccc2NC1=O)OCc1ccccc1 | 91 | 124 nM | 3 min | 2 min | –
11 | COC(=O)CN[C@@H]1N=C(c2ccccc2Cl)c2cc(Cl)ccc2NC1=O | 9 | 480 nM | – | – | –
12 | COC(=O)CC[C@@H]1N=C(c2ccccc2F)c2cc(Br)ccc2NC1=O | 431 | 3 nM | 30 min | 22 min | –
13 | CCCCOC(=O)CC[C@@H]1N=C(c2ccccc2F)c2cc(Cl)ccc2NC1=O | 17 | 242 nM | 25 min | 15 min | –
14 | COC(=O)CC[C@H]1N=C(c2ccccc2F)c2cc(Cl)ccc2NC1=O | – | 741 nM | 4 min | 2 min | –
15 | COC(=O)CC[C@@H]1N=C(c2ccccc2)c2cc([N+](=O)[O-])ccc2NC1=O | 95 | 118 nM | 14 min | 2 min | –
16 | COC(=O)C[C@@H]1N=C(c2ccccc2F)c2cc(Cl)ccc2NC1=O | – | 81 nM | – | – | 165
17 | COC(=O)CC[C@@H]1N=C(c2ccccc2F)c2cc([N+](=O)[O-])ccc2NC1=O | – | 7 nM | – | – | –
18 | COC(=O)CCNC1N=C(c2ccccc2Cl)c2cc(Cl)ccc2NC1=O (centres undefined) | 17 | 17 nM | – | – | –
19 | CC(C)OC(=O)CC[C@@H]1N=C(c2ccccc2F)c2cc(Cl)ccc2NC1=O | 108 | 39 nM | – | – | –
20 | COC(=O)CNC1N=C(c2ccccc2Cl)c2cc(Cl)ccc2NC1=O (centres undefined) | 35 | 53 nM | – | – | –
21 | O=C(C[C@H]1N=C(c2ccccc2)c2cc(Cl)ccc2NC1=O)OCc1ccccc1 | – | 100000 nM | – | – | –
22 | Cc1ncc2n1-c1ccc(Cl)cc1C(c1ccccc1F)=NC2 [MIDAZOLAM] | – | 2 nM | 121 min | 23 min | –
23 | O=C(C[C@@H]1N=C(c2ccccc2)c2cc(Cl)ccc2NC1=O)OCc1ccccc1 | – | 1450 nM | 14 min | 4 min | –
24 | COC(=O)CCC[C@@H]1N=C(c2ccccc2F)c2cc(Cl)ccc2NC1=O | 186 | 3 nM | – | – | –
25 | O=C(CC[C@@H]1N=C(c2ccccc2F)c2cc(Cl)ccc2NC1=O)OCc1ccncc1 | 124 | 34 nM | – | – | –
26 | O=C(C[C@@H]1N=C(c2ccccc2F)c2cc(Cl)ccc2NC1=O)OCc1ccncc1 | – | 289 nM | – | – | –
27 | O=C(C[C@@H]1N=C(c2ccccc2F)c2cc(Cl)ccc2NC1=O)OCc1ccccc1 | 76 | 176 nM | 17 min | 13 min | –
28 | O=C(CC[C@@H]1N=C(c2ccccc2F)c2ccccc2NC1=O)OCc1ccccc1 | – | 163 nM | – | – | –
